For 16 compounds, Activity and mortality results are on record in ChEMBL document CHEMBL3045504, “Activity of 1,4-benzoquinones against formosan subterranean termites (Coptotermes formosanus)” (2008).

Molecules are shown by their SMILES.

Usually mortality stands for the percentage killed.

The first experiment deals with Coptotermes formosanus. Put plainly: Antifeedant activity against Coptotermes formosanus placed on 0.5 % wt/wt compound treated filter paper assessed as filter paper consumption measured 21 days post compound exposure (reference value: 23.6 +/- 13.6 mg). In kind it is functional.
`COC1=C(OC)C(=O)C(Cl)=C(Cl)C1=O`: the Activity is reported as 19.3 mg.

`CC1=C(Br)C(=O)C(Br)=C(Cl)C1=O`: the Activity is 26.1 mg.

The subject of another experiment is Coptotermes formosanus. Put plainly: Antifeedant activity against Coptotermes formosanus placed on 1 % wt/wt compound treated filter paper assessed as filter paper consumption measured 21 days post compound exposure (reference value: 42.4 +/- 4.3 mg). Format: functional.
For `COC1=CC(=O)C(c2ccccc2)=CC1=O`, the Activity was found to be 35.8 mg.

For `COC1=CC(=O)C(C[P+](c2ccccc2)(c2ccccc2)c2ccccc2)=CC1=O.[Cl-]`, the Activity was 5.3 mg.

For the compound `CCCCCCCCCCC1=C(C)C(=O)C(OC)=C(OC)C1=O` [DECYLUBIQUINONE], the Activity amounted to 19.3 mg.

As for `COC1=C(OC)C(=O)C(CCCCCCCCCCO)=C(C)C1=O` [IDEBENONE], the Activity is 37.9 mg.

As for `COC1=C(OC)C(=O)C(C)=CC1=O` [Ubiquinone Qo], the Activity was 7.2 mg.

The subject of a further experiment is Coptotermes formosanus. Nature of the experiment: Antifeedant activity against Coptotermes formosanus placed on 1 % wt/wt compound treated filter paper assessed as filter paper consumption measured 21 days post compound exposure (reference value: 85 +/- 15.1 mg). Format: functional.
Turning to `Cc1ccc(C2=CC(=O)C=CC2=O)cc1`, the Activity is on record as 43.2 mg.

Consider `CC(C)(C)C1=CC(=O)C=CC1=O`, for which the Activity is 60.4 mg.

On to `CC1=CC(=O)C(C(C)(C)C)=CC1=O`, for which the Activity is recorded as 68.3 mg.

As for `COC1=CC(=O)C=CC1=O`, the Activity is listed as 6.5 mg.

Take `COC1=CC(=O)C(OC)=CC1=O`: the Activity amounted to 107 mg.

Consider `COC1=CC(=O)C=C(OC)C1=O` [2,6-DIMETHOXYQUINONE], for which the Activity came out at 75.9 mg.

`O=C1C=CC(=O)C=C1` [BENZOQUINONE]: the Activity is reported as 80.7 mg.

As to `COC1=C(OC)C(=O)C(C/C=C(\C)CCC=C(C)C)=C(C)C1=O` [Coenzyme Q2], the Activity is reported as 56.1 mg.

With `COC1=C(OC)C(=O)C(C/C=C(\C)CC/C=C(\C)CC/C=C(\C)CCC=C(C)C)=C(C)C1=O` [Coenzyme Q4], the Activity is on record as 74.6 mg.

The subject of another experiment is Coptotermes formosanus. Put plainly: Termiticidal activity against Coptotermes formosanus placed on 1 % wt/wt compound treated filter paper assessed as termite mortality measured 21 days post compound exposure. Format: functional.
With `Cc1ccc(C2=CC(=O)C=CC2=O)cc1`, the mortality amounted to 38.3%.

With `COC1=CC(=O)C(c2ccccc2)=CC1=O`, the mortality is listed as 31.7%.

As for `COC1=CC(=O)C(C[P+](c2ccccc2)(c2ccccc2)c2ccccc2)=CC1=O.[Cl-]`, the mortality is reported as 98.3%.

Regarding `CC(C)(C)C1=CC(=O)C=CC1=O`, the mortality amounted to 28.3%.

In the case of `CC1=CC(=O)C(C(C)(C)C)=CC1=O`, the mortality was determined as 26.7%.

In the case of `COC1=CC(=O)C=CC1=O`, the mortality came to 31.7%.

Take `COC1=CC(=O)C(OC)=CC1=O`: the mortality came to 8.3%.

`COC1=CC(=O)C=C(OC)C1=O` [2,6-DIMETHOXYQUINONE]: the mortality was 3.3%.

In the case of `COC1=C(OC)C(=O)C(C/C=C(\C)CCC=C(C)C)=C(C)C1=O` [Coenzyme Q2], the mortality turned out to be 25%.

Regarding `COC1=C(OC)C(=O)C(C/C=C(\C)CC/C=C(\C)CC/C=C(\C)CCC=C(C)C)=C(C)C1=O` [Coenzyme Q4], the mortality was determined as 15%.

In the case of `CCCCCCCCCCC1=C(C)C(=O)C(OC)=C(OC)C1=O` [DECYLUBIQUINONE], the mortality was 100%.

As to `COC1=C(OC)C(=O)C(CCCCCCCCCCO)=C(C)C1=O` [IDEBENONE], the mortality is 38.3%.

As for `COC1=C(OC)C(=O)C(C)=CC1=O` [Ubiquinone Qo], the mortality was 90%.

The subject of another experiment is Coptotermes formosanus. Put plainly: Termiticidal activity against Coptotermes formosanus placed on 1 % wt/wt compound treated filter paper assessed as termite mortality measured 3 days post compound exposure. Format: functional.
Regarding `Cc1ccc(C2=CC(=O)C=CC2=O)cc1`, the mortality turned out to be 5%.

For `COC1=CC(=O)C(c2ccccc2)=CC1=O`, the mortality is 3.3%.

Take `COC1=CC(=O)C(C[P+](c2ccccc2)(c2ccccc2)c2ccccc2)=CC1=O.[Cl-]`: the mortality is 13.3%.

Take `CC(C)(C)C1=CC(=O)C=CC1=O`: the mortality turned out to be 13.3%.

Consider `CC1=CC(=O)C(C(C)(C)C)=CC1=O`, for which the mortality came to 5%.

On to `COC1=CC(=O)C=CC1=O`, for which the mortality is 13.3%.

In the case of `COC1=CC(=O)C(OC)=CC1=O`, the mortality is given as 3.3%.

As to `COC1=CC(=O)C=C(OC)C1=O` [2,6-DIMETHOXYQUINONE], the mortality is given as 0%.

On to `COC1=C(OC)C(=O)C(C/C=C(\C)CCC=C(C)C)=C(C)C1=O` [Coenzyme Q2], for which the mortality is on record as 0%.

On to `COC1=C(OC)C(=O)C(C/C=C(\C)CC/C=C(\C)CC/C=C(\C)CCC=C(C)C)=C(C)C1=O` [Coenzyme Q4], for which the mortality is on record as 1.7%.

`CCCCCCCCCCC1=C(C)C(=O)C(OC)=C(OC)C1=O` [DECYLUBIQUINONE]: the mortality came to 13.3%.

In the case of `COC1=C(OC)C(=O)C(CCCCCCCCCCO)=C(C)C1=O` [IDEBENONE], the mortality amounted to 0%.

With `COC1=C(OC)C(=O)C(C)=CC1=O` [Ubiquinone Qo], the mortality was found to be 75%.

Another experiment deals with Coptotermes formosanus. Put plainly: Termiticidal activity against Coptotermes formosanus placed on 0.5 % wt/wt compound treated filter paper assessed as termite mortality measured 21 days post compound exposure. Format: functional. The method, boiled down: (§1)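 Treated filter paper disks moistened with 100 µL water; 20 C. formosanus workers (third instar or greater) plus 1 soldier per dish from field colonies kept on spruce, ca. 100% RH, 26.6 °C. Daily mortality scored for 3 weeks; cumulative percent mortality from four replicates, each a different colony; water-only controls; ANOVA, protected Fisher LSD (P < 0.05) after arcsine square-root transform.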
Regarding `COC1=C(OC)C(=O)C(Cl)=C(Cl)C1=O`, the mortality is reported as 30%.

For the compound `CC1=C(Br)C(=O)C(Br)=C(Cl)C1=O`, the mortality is 31.3%.

Another experiment has as its system Coptotermes formosanus. Put plainly: Termiticidal activity against Coptotermes formosanus placed on 1 % wt/wt compound treated filter paper assessed as termite mortality measured 11 days post compound exposure. Format: functional.
Regarding `Cc1ccc(C2=CC(=O)C=CC2=O)cc1`, the mortality is listed as 16.7%.

In the case of `COC1=CC(=O)C(c2ccccc2)=CC1=O`, the mortality came out at 6.7%.

Turning to `COC1=CC(=O)C(C[P+](c2ccccc2)(c2ccccc2)c2ccccc2)=CC1=O.[Cl-]`, the mortality is 60%.

`CC(C)(C)C1=CC(=O)C=CC1=O`: the mortality is given as 18.3%.

Consider `CC1=CC(=O)C(C(C)(C)C)=CC1=O`, for which the mortality was 21.7%.

For `COC1=CC(=O)C=CC1=O`, the mortality is listed as 21.7%.

Take `COC1=CC(=O)C(OC)=CC1=O`: the mortality came out at 6.7%.

As to `COC1=CC(=O)C=C(OC)C1=O` [2,6-DIMETHOXYQUINONE], the mortality stood at 3.3%.

Consider `COC1=C(OC)C(=O)C(C/C=C(\C)CCC=C(C)C)=C(C)C1=O` [Coenzyme Q2], for which the mortality amounted to 15%.

On to `COC1=C(OC)C(=O)C(C/C=C(\C)CC/C=C(\C)CC/C=C(\C)CCC=C(C)C)=C(C)C1=O` [Coenzyme Q4], for which the mortality turned out to be 11.7%.

On to `CCCCCCCCCCC1=C(C)C(=O)C(OC)=C(OC)C1=O` [DECYLUBIQUINONE], for which the mortality is listed as 75%.

On to `COC1=C(OC)C(=O)C(CCCCCCCCCCO)=C(C)C1=O` [IDEBENONE], for which the mortality came to 0%.

For the compound `COC1=C(OC)C(=O)C(C)=CC1=O` [Ubiquinone Qo], the mortality amounted to 81.7%.

The subject of the next experiment is Coptotermes formosanus. Nature of the experiment: Termiticidal activity against Coptotermes formosanus placed on 0.5 % wt/wt compound treated filter paper assessed as termite mortality measured 3 days post compound exposure. Format: functional. The method, boiled down:
as §1
Consider `COC1=C(OC)C(=O)C(Cl)=C(Cl)C1=O`, for which the mortality was found to be 2.5%.

As for `CC1=C(Br)C(=O)C(Br)=C(Cl)C1=O`, the mortality is 2.5%.

A further experiment deals with Coptotermes formosanus. Nature of the experiment: Termiticidal activity against Coptotermes formosanus placed on 0.5 % wt/wt compound treated filter paper assessed as termite mortality measured 11 days post compound exposure. In kind it is functional. The gist of the method: as §1
In the case of `COC1=C(OC)C(=O)C(Cl)=C(Cl)C1=O`, the mortality was 8.8%.

As for `CC1=C(Br)C(=O)C(Br)=C(Cl)C1=O`, the mortality is 22.5%.
